The results in this text go back to ChEMBL document CHEMBL4513216, “Probing the Open Global Health Chemical Diversity Library for Multistage-Active Starting Points for Next-Generation Antimalarials” (ACS Infect Dis, 2020).

The data set in a line: Toxicity liver stage against HepG2, at 10uM. In kind it is cell-based. The arrangement: test concentration 10 uM, cell line HepG2-A16-CD81EGFP. The conditions noted are these: human, HepG2-A16-CD81EGFP cells; read-out: INHIBITION
The method, boiled down:
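Uninfected HepG2-A16-CD81EGFP cells, 3 × 10^3 per well, 1536-well, plated on prespotted compound at 10 μM final, parasite-free screening media added to match infected plates; puromycin 10 μM positive, DMSO 0.5% negative; run in parallel with 48 h PbLuc assay at 37 °C, 5% CO2; viability by CellTiter-Glo luminescence, normalized to controls.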
Consider `CCS(=O)(=O)c1ccc2oc([C@H]3CCN(Cc4ccccc4)C3)nc2c1`, for which the cytotoxicity at 10 µM was 4.03%.

Turning to `CN(CCc1ccccn1)C(=O)c1cnn(-c2ccccc2F)c1N`, the cytotoxicity at 10 µM was -4.85%.

`Cc1csc2cc(C(=O)NC3CC3)cnc12`: the cytotoxicity at 10 µM is -0.697%.

On to `CC(C)CCNC(=O)c1csc(NC2CC2)n1`, for which the cytotoxicity at 10 µM is -0.243%.

With `O=C(CC1CCCC1)NCCS(=O)(=O)N1CCN(c2ncccn2)CC1`, the cytotoxicity at 10 µM is -1%.

In the case of `O=C(CCO)N1C[C@H]2CN(c3ccccc3)C(=O)[C@H]2C1`, the cytotoxicity at 10 µM turned out to be 1.35%.

As for `CNC(=O)c1nc2c(s1)CCN(C(=O)c1cccc(OC)c1)CC2`, the cytotoxicity at 10 µM worked out at 9.84%.

As for `Cc1nc(CN2C(=O)C[C@@H]3[C@@H]2CCN3S(C)(=O)=O)cs1`, the cytotoxicity at 10 µM was -131%.

Regarding `N#Cc1cccc(N2CCCC3(C2)CN(c2nncs2)CCO3)c1` (configuration not stated), the cytotoxicity at 10 µM turned out to be 0.922%.

With `Cc1ccc(Cl)cc1NC(=O)Cn1cc(C(=O)O)ccc1=O`, the cytotoxicity at 10 µM is -1.45%.

For `COC(C)C(=O)N(CC(N)=O)Cc1cccc(Oc2ccccc2)c1` (configuration not stated), the cytotoxicity at 10 µM was 1.46%.

Turning to `N#Cc1cnc2cc(F)cc(F)c2c1NC1CCN(CC(N)=O)CC1`, the cytotoxicity at 10 µM came to 0%.

Turning to `CS(=O)(=O)N1CCN(C(=O)CCC2CCCO2)CC1` (configuration not stated), the cytotoxicity at 10 µM amounted to 0.815%.

As for `COCc1ccccc1NC(=O)CCNC(=O)c1ccoc1`, the cytotoxicity at 10 µM was -3.94%.

For the compound `CC(CNC(=O)c1ccco1)N1CCc2sccc2C1` (configuration not stated), the cytotoxicity at 10 µM turned out to be 0.107%.

With `CN(Cc1nc2ccccc2[nH]1)C(=O)CN(C)c1ccc(Cl)cn1`, the cytotoxicity at 10 µM is -2.66%.

`NC(=O)CSc1ccccc1NCc1nc(Cc2ccccc2)no1`: the cytotoxicity at 10 µM was found to be 7.04%.

In the case of `Cc1cc(CNC(=O)NCC(O)c2cccc(F)c2)no1` (configuration not stated), the cytotoxicity at 10 µM turned out to be 3.1%.

For `COC1CCN(c2ccc(F)cc2CN(C)C(=O)c2cc[nH]n2)CC1`, the cytotoxicity at 10 µM was -4.32%.

For `COCCSCC(=O)NCc1ccc(N(C)C)cc1`, the cytotoxicity at 10 µM was determined as 19%.

Regarding `CCc1ccc(S(=O)(=O)Nc2ccn(CC(=O)OC)n2)cc1`, the cytotoxicity at 10 µM is 7.22%.

Turning to `CCC(C)NC(=O)c1cncc(Br)c1` (configuration not stated), the cytotoxicity at 10 µM came out at 1.24%.

As for `O=C(CS(=O)(=O)c1ncccc1Cl)NC1CCCc2ccccc21` (configuration not stated), the cytotoxicity at 10 µM was -7.69%.

`N#Cc1cnc(NC2CCN(C(=O)C3CCCCC3)CC2)c(Cl)c1`: the cytotoxicity at 10 µM was -3.75%.

Regarding `CCCOCC(=O)Nc1ncc(I)cc1C`, the cytotoxicity at 10 µM amounted to 1.46%.

On to `O=C(NCC(O)c1ccc(F)cc1F)c1ccccc1` (configuration not stated), for which the cytotoxicity at 10 µM came to 4.15%.

`Cc1cccc(C(=O)NCC(O)c2ccc(F)cc2F)c1` (configuration not stated): the cytotoxicity at 10 µM is 6.27%.

As to `CCC(C)NC(=O)c1ccc(CNC(=O)COC)cc1` (configuration not stated), the cytotoxicity at 10 µM is 10.7%.

As for `Cc1nn(C)c(N2CCOCC2)c1CNC1CCS(=O)(=O)C1` (configuration not stated), the cytotoxicity at 10 µM was -3.99%.

As for `CC(C)c1cc(C(=O)NCc2nc(-c3ccc(F)cc3)n[nH]2)n[nH]1`, the cytotoxicity at 10 µM was -1.75%.

As for `CC(Cn1ccnc1)NS(=O)(=O)c1ccc(F)c(Cl)c1` (configuration not stated), the cytotoxicity at 10 µM came to 9.25%.

`N#Cc1ccnc(N2CCN(CC(O)c3ccccc3)CC2)c1` (configuration not stated): the cytotoxicity at 10 µM stood at 0.587%.

Turning to `Cc1ccc(S(=O)(=O)NC2CCC(=O)NC2)cc1Br` (configuration not stated), the cytotoxicity at 10 µM is -2.38%.

`Cc1cc(NC(=O)c2ccc(Br)cc2F)n(C)n1`: the cytotoxicity at 10 µM came to 3.42%.

Regarding `Cc1ccc(C(=O)Nc2ccc(N(C)C)cn2)n1C`, the cytotoxicity at 10 µM is -2.48%.

Regarding `CCN(CC)C(=O)CN(C)CCn1nc2ccccn2c1=O`, the cytotoxicity at 10 µM is -149%.

For `COCCOCC(=O)Nc1ccc(C)cc1Cl`, the cytotoxicity at 10 µM is 1.85%.

On to `Fc1ccc(C2CCCN2Cc2nnnn2C2CC2)cc1` (configuration not stated), for which the cytotoxicity at 10 µM was determined as 15.5%.

Consider `CC(C)N(CCC#N)C(=O)c1cnc(-c2ccc3c(c2)OCO3)s1`, for which the cytotoxicity at 10 µM worked out at 0.247%.

As for `Cc1cc(N(C)C)nc(N2CCN(C(C)c3nc(C)no3)CC2)n1` (configuration not stated), the cytotoxicity at 10 µM came out at 2.33%.

Turning to `COc1cc(C)nc(N2CCN(C(C)c3nc(C)no3)CC2)n1` (configuration not stated), the cytotoxicity at 10 µM stood at 3.55%.

On to `O=S(=O)(NCCN1CC=CC1)c1ccc(Cl)cc1`, for which the cytotoxicity at 10 µM is -6.04%.

On to `CS(=O)(=O)CCOCCNc1ccc(C#N)cc1F`, for which the cytotoxicity at 10 µM is -3.34%.

Take `O=C(NCC1CCOC1)c1csc(Cc2ccccc2)n1` (configuration not stated): the cytotoxicity at 10 µM was -118%.

For `O=C(CCc1ccccn1)N1CCSC2(CCCCC2)C1`, the cytotoxicity at 10 µM stood at 0.547%.

Consider `CN(C)c1ccc(NC(=O)NCc2cccs2)cn1`, for which the cytotoxicity at 10 µM is -1.15%.

As for `O=C(c1cc(F)ccc1O)N1CCN(C2CCSC2)CC1` (configuration not stated), the cytotoxicity at 10 µM came out at 0.773%.

As for `Cc1ccc(NC(=O)CS(=O)(=O)NC2CCC(C)CC2)nc1` (configuration not stated), the cytotoxicity at 10 µM is -9.24%.

Turning to `CCCn1nc(-c2nc(COc3ccccc3)no2)ccc1=O`, the cytotoxicity at 10 µM was -2.74%.

For the compound `O=C1NCCCc2[nH]c(-c3nc(C4CCCCC4)no3)nc21`, the cytotoxicity at 10 µM was -0.627%.

For `Cn1ccc2c(-c3cc(N4CCCCC4)ncn3)ccnc21`, the cytotoxicity at 10 µM was -3.46%.

`COCCCN1CCCC2(CCN(S(=O)(=O)c3cccnc3)C2)C1=O` (configuration not stated): the cytotoxicity at 10 µM is 8.21%.

Consider `O=C(C1CC1)N1CCc2[nH]cnc2C12CCN(C1CCOCC1)CC2`, for which the cytotoxicity at 10 µM was -1.16%.

For the compound `Cc1c(-c2nnc(SCC(=O)O)n2C(C)c2ccccc2)cnn1C` (configuration not stated), the cytotoxicity at 10 µM is -5.43%.

On to `COc1ccccc1OCc1cc(C(=O)N2CCC(NC(C)=O)C2)n[nH]1` (configuration not stated), for which the cytotoxicity at 10 µM was -4.26%.

For the compound `COc1ccc(-c2ccc(C(=O)N3CCOCC3CC(N)=O)o2)cc1` (configuration not stated), the cytotoxicity at 10 µM is 3.16%.

Take `CCCc1nc(C)cc(N2CCC3(CCC(=O)N(CCO)C3)CC2)n1`: the cytotoxicity at 10 µM was -6.71%.

In the case of `O=C(CN1CCCC1c1nc(-c2ccccn2)no1)N1CCOCC1` (configuration not stated), the cytotoxicity at 10 µM stood at 6.08%.

For `CCc1nn(C)c(Cl)c1CN1CCC2(C1)CN(C)C(=O)O2` (configuration not stated), the cytotoxicity at 10 µM stood at 1.95%.

On to `CC1(C)OC(=O)N(CC(=O)N2CCC(c3ccccc3F)C2)C1=O` (configuration not stated), for which the cytotoxicity at 10 µM was 0.189%.

In the case of `CCN(Cc1cccc(C(=O)Nc2ncc(C)s2)c1)[C@H]1COC[C@@H]1O`, the cytotoxicity at 10 µM was -2.61%.

In the case of `O=c1c2cccc(F)c2ncn1CCN1CCNCC1`, the cytotoxicity at 10 µM is -0.812%.

Consider `Cc1nc(NCC23CCCN2CCC3)cc(C2CCCNC2)n1` (configuration not stated), for which the cytotoxicity at 10 µM is 7.54%.

On to `COc1ncccc1-c1nc(-c2ccccn2)nn1C1CCN(C)CC1`, for which the cytotoxicity at 10 µM was -4.52%.

In the case of `Cc1c(CNC(=O)c2cn(CCC3CCCCN3)nn2)cnn1C` (configuration not stated), the cytotoxicity at 10 µM is -3.44%.

For `Cc1cc(N2CCCC(O)(CN(C)C)CC2)nc(-c2ccccc2)n1` (configuration not stated), the cytotoxicity at 10 µM was -9.41%.

Regarding `COc1ccc(F)c(-c2cc(NCCO)nc(N)n2)c1`, the cytotoxicity at 10 µM is -1.21%.

For `CCN(CC)C(CNS(=O)(=O)NCc1ccccc1)c1ccco1` (configuration not stated), the cytotoxicity at 10 µM stood at 1.53%.

In the case of `Cc1nc(C(C)NC(=O)COc2ccc(F)cc2)n[nH]1` (configuration not stated), the cytotoxicity at 10 µM was determined as 6.39%.

For `O=C1O[C@@H]2CN(CCc3ccccc3)C[C@@H]2N1CCCN1CCOCC1`, the cytotoxicity at 10 µM was -3.2%.

`Cc1cc(C)c(C(=O)N2CCOCC2c2c(C)nn(C)c2C)o1` (configuration not stated): the cytotoxicity at 10 µM was -2.48%.

For `CC(C)(C)c1ncc(C(=O)NCCNC(=O)c2cccs2)s1`, the cytotoxicity at 10 µM was -1.56%.

As for `COc1c(CNCCNC(=O)c2cccs2)c(C)nn1C`, the cytotoxicity at 10 µM was -0.373%.

Regarding `CS(=O)(=O)NC1CCCN(C(=O)COCc2ccccc2)C1` (configuration not stated), the cytotoxicity at 10 µM was -5.28%.

As for `CN(CC(=O)N1CCCCC1Cn1cccn1)C1CC1` (configuration not stated), the cytotoxicity at 10 µM is -3.45%.

Regarding `CN(CC(=O)NCc1cccnc1N1CCCCC1)C(=O)c1cccs1`, the cytotoxicity at 10 µM was -14.8%.

As for `CCn1cnnc1CNC(=O)N1CCC(CN2CCCCCC2)CC1`, the cytotoxicity at 10 µM is -8.57%.

In the case of `O=C(c1cccc(F)c1)N1CCCN(Cc2cscn2)CC1`, the cytotoxicity at 10 µM was -3.13%.

Turning to `Cc1cnn(CC2CCCN2C(=O)c2ccc(F)cc2Cl)c1` (configuration not stated), the cytotoxicity at 10 µM came to 2.99%.

As to `c1cnn(CC2CN(CC3CCCCC3)CCO2)c1` (configuration not stated), the cytotoxicity at 10 µM is -7.85%.

Turning to `CC(C)Oc1ccc(C(=O)N2CCC(Nc3cccnn3)CC2)cn1`, the cytotoxicity at 10 µM is -31%.

`CN(C)c1cc(CNC(=O)c2n[nH]c(=O)c3ccccc23)ccn1`: the cytotoxicity at 10 µM is -3.79%.

With `CN(C)CCNC(=O)c1sc2ccccc2c1C1CCC(CN)CC1` (configuration not stated), the cytotoxicity at 10 µM is -15.3%.

On to `CN(Cc1ccco1)C1CCC12CCN(C(=O)c1ccco1)CC2` (configuration not stated), for which the cytotoxicity at 10 µM is -10.9%.

For the compound `COCc1cnc2n1CCN(C1CCCC1)C2C` (configuration not stated), the cytotoxicity at 10 µM came out at 9.13%.

As for `CN(C)[C@@H]1CN(C(=O)c2ccc(C#N)cc2)[C@@H]2CCCO[C@H]12`, the cytotoxicity at 10 µM was -146%.

Turning to `O=C1[C@H]2CN(Cc3ccc(F)cc3)C[C@H]2CN1c1cncnc1`, the cytotoxicity at 10 µM was -2.32%.

Consider `Cc1cccc(NC(=O)C2CCc3ccccc3N2)c1` (configuration not stated), for which the cytotoxicity at 10 µM was -5.92%.

For the compound `Cc1noc(C)c1CN1CCO[C@H]2[C@H](Oc3ccccn3)CC[C@@H]21`, the cytotoxicity at 10 µM is -6.69%.

In the case of `CC(C)N1[C@H](CN2CCCC2)C[C@@H]2CN(Cc3ccoc3)CC[C@@H]21`, the cytotoxicity at 10 µM was -157%.

For `COc1c(CNC2(c3noc(C)n3)CCC2)c(C)nn1C`, the cytotoxicity at 10 µM was 4.2%.

As for `Cc1ccc2c(n1)N(CCn1cccn1)CCN(S(C)(=O)=O)C2`, the cytotoxicity at 10 µM came out at 13.5%.

For the compound `CCc1cnc(N2C[C@@H](NC(=O)c3cscn3)[C@H]3COC[C@H]32)nc1`, the cytotoxicity at 10 µM is -127%.

Regarding `O=C(c1cnc2ccccc2c1)N1CCC2(CCN2c2ncccn2)C1` (configuration not stated), the cytotoxicity at 10 µM is -122%.

In the case of `COc1ccccc1CN1CC[C@]2(C[C@@H](OC)CO2)C1`, the cytotoxicity at 10 µM was -5.35%.

For the compound `CN(C)CCn1c2c(ccc1=O)CCN(C(=O)c1ccoc1)CC2`, the cytotoxicity at 10 µM came out at 6.2%.

With `Cc1ccc(C)c(CN2C[C@@H]3CC[C@H]2CN(C(=O)c2cccnc2)C3)c1`, the cytotoxicity at 10 µM amounted to 3.41%.
